Test results published in ChEMBL document CHEMBL4024708, “Recent synthetic and medicinal perspectives of dihydropyrimidinones: A review” (Eur J Med Chem, 2017).
≈ marks a conversion by molar mass, not a printed value.

Legend:
Mus musculus [1] = assay: Anticonvulsant activity in ip dosed maximal electroshock induced seizure mouse model assessed as suppression of hind limb tonic extension measured at 0.5 hrs post dose; assay type: functional; details: read-out: MED
Method in brief: (§1)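 Albino mice given the compound ip, suspended in 0.5% methyl cellulose–water, at 30, 100 and 300 mg/kg. Maximal electroshock by corneal electrodes: 50 mA, 60 Hz, 0.2 s. Abolition of hind limb tonic extension scored as protection. Value is the minimum dose active in half or more of the mice.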

Mus musculus [2] = assay: Anticonvulsant activity in ip dosed maximal electroshock induced seizure mouse model assessed as suppression of hind limb tonic extension measured at 4 hrs post dose; assay type: functional; details: read-out: MED; method in brief: as §1
[3] = target: T1, Alpha-1A adrenergic receptor (Homo sapiens, UniProt P35348); assay: Displacement of [125I]L-762,459 from recombinant human alpha1a adrenergic receptor expressed in mammalian cells measured after 1 hr; assay type: cell-based
T1 sequence (P35348 whole entry): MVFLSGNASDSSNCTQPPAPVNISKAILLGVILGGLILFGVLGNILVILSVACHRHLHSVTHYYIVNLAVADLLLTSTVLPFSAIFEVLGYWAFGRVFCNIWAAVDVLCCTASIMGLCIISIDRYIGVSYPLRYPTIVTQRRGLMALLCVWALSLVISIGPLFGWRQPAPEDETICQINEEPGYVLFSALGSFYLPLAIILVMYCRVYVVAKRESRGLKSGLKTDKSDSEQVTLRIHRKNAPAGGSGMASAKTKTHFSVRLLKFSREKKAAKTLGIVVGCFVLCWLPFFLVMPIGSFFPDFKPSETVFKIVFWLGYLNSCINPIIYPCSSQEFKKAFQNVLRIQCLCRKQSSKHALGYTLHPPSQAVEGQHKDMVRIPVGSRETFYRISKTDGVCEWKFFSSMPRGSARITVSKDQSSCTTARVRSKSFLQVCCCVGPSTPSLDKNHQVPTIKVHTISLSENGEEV

Escherichia coli = assay: Antibacterial activity against Escherichia coli MTCC 443 by spectrophotometric method; assay type: functional
Method in brief: (§2)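 Serial broth dilution, 200 to 15.625 μg/mL, in nutrient broth, sonicated 10 min. Inoculum gave a starting density of 10^3–10^4 CFU/mL. Flasks were shaken at 200 rpm and 37 °C, and growth followed by the rise in absorbance at 600 nm. MIC is the lowest concentration inhibiting the organism. Controls: compound without inoculum, and inoculum without compound.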

Pseudomonas aeruginosa = assay: Antibacterial activity against Pseudomonas aeruginosa MTCC 2581 by spectrophotometric method; assay type: functional; method in brief: as §2
Klebsiella pneumoniae = assay: Antibacterial activity against Klebsiella pneumoniae MTCC 7028 by spectrophotometric method; assay type: functional; method in brief: as §2
[4] = Antioxidant activity assessed as DPPH free radical scavenging activity at 12.5 ppm after 30 mins in dark by spectrophotometric method relative to control; assay type: functional
Method in brief: (§3)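 DPPH (1,1-diphenyl-2-picrylhydrazyl) radical scavenging assay. The change in absorbance was read at 517 nm on a spectrophotometer. Activity is given as percent inhibition of the DPPH radical, calculated as (absorbance of control − absorbance of sample)/absorbance of control × 100.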

SR = assay: Growth inhibition of human SR cells after 48 hrs by SRB assay; assay type: functional
CCRF-CEM = assay: cells; details: Homo sapiens, 48 h
Staphylococcus aureus = assay: Antibacterial activity against Staphylococcus aureus MTCC 3160 by spectrophotometric method; assay type: functional; method in brief: as §2
Rattus norvegicus = assay: Anti-inflammatory activity in rat assessed as inhibition of carrageenan-induced hind paw edema at 10 mg/kg, po pretreated for 1 hr followed by carrageenan challenge measured after 3 hrs by plethysmometer relative to control; assay type: functional
Method in brief: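 Albino rats; carrageenan-induced paw edema test after Winter et al., with diclofenac sodium as reference standard. Percentage reduction in inflammation recorded 3 h after carrageenan, relative to carrageenan-only animals.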

[5] = Antioxidant activity assessed as DPPH free radical scavenging activity at 100 ppm after 30 mins in dark by spectrophotometric method relative to control; assay type: functional; method in brief: as §3
[6] = Antioxidant activity assessed as cupric ion reducing activity by measuring increase in absorbance at 100 ppm by CUPRAC assay; assay type: functional
Method in brief: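 CUPRAC assay. Sample solution was mixed with distilled water, at a pH close to 7. Reduction of Cu(II) to Cu(I) was followed as the increase in absorbance at 450 nm of the reaction mixture.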

[7] = Antioxidant activity assessed as cupric ion reducing activity by measuring increase in absorbance at 12.5 ppm by CUPRAC assay; assay type: functional
Method in brief: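 CUPRAC: reduction of Cu(II) to Cu(I) followed by the increase in absorbance at 450 nm. Sample and distilled water were made up to 4 mL total, near pH 7. Compounds were tested at 12.5–100 ppm, with gallic acid and quercetin as standards.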

For O=C1NC(=O)C(c2ccccc2)(c2ccccc2)N1 [PHENYTOIN], the minimal effective dose (Mus musculus [1]) was 30 mg/kg and the minimal effective dose (Mus musculus [2]) was 30 mg/kg.
For COCC1=C(C(=O)NCCCN2CCC(C#N)(c3ccc(F)cc3)CC2)[C@@H](c2ccc(F)cc2)NCN1, the Ki [3] was 0.17 nM.
For CCC(=O)C1=C(C)NC(=O)NC1c1cc(Cl)cc(Cl)c1 (centres undefined), the MIC (Escherichia coli) was 15.6 to 31.2 µg/mL (≈ 49.8 to 99.6 µM), the MIC (Pseudomonas aeruginosa) was 15.6 to 31.2 µg/mL (≈ 49.8 to 99.6 µM) and the MIC (Klebsiella pneumoniae) was 31.2 to 62.5 µg/mL (≈ 99.8 to 200 µM). For the same compound, the Activity [4] was 17.3%.
For CC(=O)C1=C(C)NC(=O)NC1c1ccc(Cl)cc1 (centres undefined), the MIC (Pseudomonas aeruginosa; read-out: MIC) was 250 µg/mL (≈ 944 µM) and the MIC (Klebsiella pneumoniae) was 31.2 to 62.5 µg/mL (≈ 118 to 236 µM).
Work on CCC(=O)C1=C(C)NC(=O)NC1c1cccc(Cl)c1 (centres undefined) yielded an MIC (Escherichia coli) of 15.6 to 31.2 µg/mL (≈ 56 to 112 µM), an MIC (Pseudomonas aeruginosa; read-out: MIC) of 62.5 µg/mL (≈ 224 µM) and an MIC (Klebsiella pneumoniae) of 31.2 to 62.5 µg/mL (≈ 112 to 224 µM).
Compound SC1=NC(n2nc(-c3ccccc3)nc2-c2ccccc2)=CC(c2ccc(-c3ccccc3)cc2)N1 (centres undefined) has a minimal effective dose (Mus musculus [1]) of 100 mg/kg and a minimal effective dose (Mus musculus [2]) of 300 mg/kg.
Compound O=c1/c(=C/c2ccc([N+](=O)[O-])o2)sc2n1C(c1ccc3c(c1)OCO3)C=C(c1cc(F)c(Cl)cc1Cl)N=2 (centres undefined) has a GI50 (SR) of 3340 nM and a GI50 (CCRF-CEM) of 3240 nM.
In the case of NC(=O)N1c2ccccc2C=Cc2ccccc21 [CARBAMAZEPINE], the minimal effective dose (Mus musculus [2]) is reported as 100 mg/kg.
In the case of CCC(=O)C1=C(C)NC(=O)NC1c1ccc(Cl)cc1 (centres undefined), the MIC (Escherichia coli) is reported as 15.6 to 31.2 µg/mL (≈ 56 to 112 µM), the MIC (Staphylococcus aureus) is reported as 62.5 to 125 µg/mL (≈ 224 to 448 µM) and the MIC (Pseudomonas aeruginosa) is reported as 15.6 to 31.2 µg/mL (≈ 56 to 112 µM). It also gave an MIC (Klebsiella pneumoniae) of 31.2 to 62.5 µg/mL (≈ 112 to 224 µM).
COc1ccc(C2NC(S)=NC(c3ccc(Cl)cc3)=C2CC(=O)O)cc1 (centres undefined) showed an inhibition in vivo at 10 mg/kg (Rattus norvegicus) of 35%.
Compound COCC1=C(C(=O)NCCCN2CCC(C#N)(c3ccc(C#N)cc3)CC2)[C@@H](c2ccc(F)c(F)c2)NC(=O)N1 has a Ki [3] of 0.16 nM.
Compound CCC(=O)C1=C(C)NC(=O)NC1c1ccc([N+](=O)[O-])cc1 (centres undefined) has an MIC (Staphylococcus aureus) of 62.5 to 125 µg/mL (≈ 216 to 432 µM) and an MIC (Pseudomonas aeruginosa) of 15.6 to 31.2 µg/mL (≈ 53.9 to 108 µM).
Work on COc1ccc(C2NC(=O)NC(C)=C2C(C)=O)cc1 (centres undefined) yielded an MIC (Staphylococcus aureus) of 62.5 to 125 µg/mL (≈ 240 to 480 µM), an MIC (Pseudomonas aeruginosa; read-out: MIC) of 250 µg/mL (≈ 960 µM) and an MIC (Klebsiella pneumoniae) of 31.2 to 62.5 µg/mL (≈ 120 to 240 µM).
With COc1ccc(C2C=C(n3nc(-c4ccccc4)nc3-c3ccccc3)N=C(S)N2)c(OC)c1 (centres undefined) the minimal effective dose (Mus musculus [1]) was 30 mg/kg and the minimal effective dose (Mus musculus [2]) was 300 mg/kg.
Compound O=C(O)c1cc(O)c(O)c(O)c1 has an Activity [5] of 92.4%, an Activity [4] of 62.4% and an absorbance [6] of 1.4.
Oc1ccc(C2C=C(n3nc(-c4ccccc4)nc3-c3ccccc3)N=C(S)N2)cc1 (centres undefined) showed a minimal effective dose (Mus musculus [1]) of 30 mg/kg and a minimal effective dose (Mus musculus [2]) of 300 mg/kg.
Compound CN(C)c1ccc(C2C=C(n3cc(-c4ccccc4)nc3-c3ccccc3)N=C(S)N2)cc1 (centres undefined) has a minimal effective dose (Mus musculus [1]) of 100 mg/kg and a minimal effective dose (Mus musculus [2]) of 300 mg/kg.
Compound O=c1c(O)c(-c2ccc(O)c(O)c2)oc2cc(O)cc(O)c12 has an Activity [5] of 82.3%, an Activity [4] of 55.3% and an absorbance [6] of 1.2.
Work on SC1=NC(n2nc(-c3ccccc3)nc2-c2ccccc2)=CC(c2ccc(Cl)cc2)N1 (centres undefined) yielded a minimal effective dose (Mus musculus [1]) of 30 mg/kg and a minimal effective dose (Mus musculus [2]) of 300 mg/kg.
With SC1=NC(n2nc(-c3ccccc3)nc2-c2ccccc2)=CC(c2ccc(Br)cc2)N1 (centres undefined) the minimal effective dose (Mus musculus [1]) was 100 mg/kg and the minimal effective dose (Mus musculus [2]) was 300 mg/kg.
For CCC(=O)C1=C(C)NC(=O)NC1c1ccc(OC)cc1 (centres undefined), the MIC (Staphylococcus aureus) was 250 µg/mL (≈ 911 µM), the MIC (Pseudomonas aeruginosa; read-out: MIC) was 250 µg/mL (≈ 911 µM) and the MIC (Klebsiella pneumoniae) was 31.2 to 62.5 µg/mL (≈ 114 to 228 µM). The absorbance [7] was 0.05.
In the case of O=C(O)CC1=C(c2ccccc2)N=C(S)NC1c1ccc(Cl)cc1 (centres undefined), the inhibition in vivo at 10 mg/kg (Rattus norvegicus) is reported as 30%.
